From ChEMBL document CHEMBL2412953, “Synthesis and biological evaluation of new N-alkylcarbazole derivatives as STAT3 inhibitors: preliminary study” (Eur J Med Chem, 2013) come the findings set out here.

Broadly, the inhibition is the change of the read-out against control, counted positive when it falls.

Assay [1] concerns the target Signal transducer and activator of transcription 3 (Homo sapiens) (UniProt P40763). Kind of assay: Inhibition of IL-6-stimulated STAT3 activation in human THP1 cells at 100 uM incubated for 30 mins prior to IL-6 stimulation measured after 15 mins by EMSA relative to control. In kind it is cell-based. Particulars: THP-1. A digest of the protocol: (§1)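 THP-1 cells (1.5 × 10⁶/mL; RPMI 1640, 10% FBS, 37 °C, 5% CO₂) pretreated 30 min with compound, then IL-6 20 ng/mL for 15 min. Nuclear extracts, made with protease inhibitors, were assayed for STAT3 DNA-binding by EMSA in Hepes pH 7.9 buffer with poly(dI-dC). Gel bands quantified by densitometry; % inhibition versus IL-6 alone, mean ± SD.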

Assay [2] shares this target. Kind of assay: Inhibition of IL-6-stimulated STAT3 activation in human THP1 cells at 50 uM incubated for 30 mins prior to IL-6 stimulation measured after 15 mins by EMSA relative to control. The following applies: THP-1. In kind it is cell-based. The gist of the method:
as §1
(Mobility shift assays separate free from complexed probe on a gel.)

Assay [3] addresses T1, Signal transducer and activator of transcription 1-alpha/beta (Homo sapiens) (UniProt P42224).
T1 sequence (whole entry): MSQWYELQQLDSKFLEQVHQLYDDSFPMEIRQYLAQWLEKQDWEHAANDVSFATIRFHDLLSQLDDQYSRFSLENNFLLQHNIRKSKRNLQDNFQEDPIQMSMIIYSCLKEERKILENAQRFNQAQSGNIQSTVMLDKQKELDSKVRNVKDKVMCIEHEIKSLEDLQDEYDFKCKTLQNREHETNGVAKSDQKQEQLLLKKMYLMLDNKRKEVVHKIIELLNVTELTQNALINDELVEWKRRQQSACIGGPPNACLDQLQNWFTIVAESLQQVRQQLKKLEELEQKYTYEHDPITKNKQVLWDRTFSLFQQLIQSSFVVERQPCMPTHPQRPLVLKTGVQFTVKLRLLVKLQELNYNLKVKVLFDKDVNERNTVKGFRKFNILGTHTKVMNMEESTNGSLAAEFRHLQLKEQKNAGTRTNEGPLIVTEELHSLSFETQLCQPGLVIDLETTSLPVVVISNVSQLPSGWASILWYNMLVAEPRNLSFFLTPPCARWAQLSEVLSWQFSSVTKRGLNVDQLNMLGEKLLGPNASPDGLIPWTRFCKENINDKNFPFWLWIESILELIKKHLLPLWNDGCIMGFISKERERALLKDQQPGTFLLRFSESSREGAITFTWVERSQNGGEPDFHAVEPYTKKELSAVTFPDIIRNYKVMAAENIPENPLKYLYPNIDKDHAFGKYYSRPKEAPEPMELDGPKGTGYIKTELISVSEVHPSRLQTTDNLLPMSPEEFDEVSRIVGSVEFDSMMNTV
The assay is described as follows: Inhibition of IFNgamma-induced STAT1 activation in human THP1 cells at 50 uM incubated for 30 mins prior to IFNgamma induction measured after 30 mins by EMSA. In kind it is cell-based. The following applies: THP-1. The gist of the method: (§2)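 THP-1 cells (1.5 × 10⁶/mL) pretreated 30 min with compound, then stimulated 30 min with IFNγ (STAT1) or TNFα plus LPS (NF-κB). Nuclear extracts were analysed for DNA-binding by EMSA.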

Assay [4] concerns THP-1. Kind of assay: Effect on total STAT3 level in IL-6-stimulated human THP1 cells at 50 uM incubated for 30 mins prior to IL-6 stimulation measured after 15 mins by Western blot analysis. Format: functional, cell-based. On the technique in general: Immunoblotting shows a protein as a band on a membrane.
In assay [5] the test system is THP-1. Kind of assay: Inhibition of TNFalpha and LPS-induced NFkappaB activation in human THP1 cells at 50 uM incubated for 30 mins prior to TNFalpha and LPS-induction measured after 30 mins by EMSA. Format: cell-based. A digest of the protocol:
as §2

Assay [6] addresses Signal transducer and activator of transcription 3 (Homo sapiens) (UniProt P40763). Kind of assay: Inhibition of IL-6-induced cytosolic STAT3 phosphorylation at Tyr705 in human THP1 cells at 50 uM incubated for 30 mins prior to IL-6 induction measured after 15 mins by Western blot analysis. In kind it is cell-based. Particulars: THP-1. The gist of the method: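 THP-1 cells (1.5 × 10⁶/mL) pretreated 30 min, then IL-6 20 ng/mL for 15 min. Cells were lysed at 4 °C in HEPES pH 7.4 NP-40 buffer with protease and phosphatase inhibitors. Lysate protein was run on 7.5% SDS-PAGE, blotted to PVDF and probed overnight at 4 °C with rabbit anti-phospho-Tyr705 STAT3.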

Active and inactive are the calls of the source. No cut-off for these calls is given here.

Sequence of Signal transducer and activator of transcription 3 (Homo sapiens) (P40763 whole entry): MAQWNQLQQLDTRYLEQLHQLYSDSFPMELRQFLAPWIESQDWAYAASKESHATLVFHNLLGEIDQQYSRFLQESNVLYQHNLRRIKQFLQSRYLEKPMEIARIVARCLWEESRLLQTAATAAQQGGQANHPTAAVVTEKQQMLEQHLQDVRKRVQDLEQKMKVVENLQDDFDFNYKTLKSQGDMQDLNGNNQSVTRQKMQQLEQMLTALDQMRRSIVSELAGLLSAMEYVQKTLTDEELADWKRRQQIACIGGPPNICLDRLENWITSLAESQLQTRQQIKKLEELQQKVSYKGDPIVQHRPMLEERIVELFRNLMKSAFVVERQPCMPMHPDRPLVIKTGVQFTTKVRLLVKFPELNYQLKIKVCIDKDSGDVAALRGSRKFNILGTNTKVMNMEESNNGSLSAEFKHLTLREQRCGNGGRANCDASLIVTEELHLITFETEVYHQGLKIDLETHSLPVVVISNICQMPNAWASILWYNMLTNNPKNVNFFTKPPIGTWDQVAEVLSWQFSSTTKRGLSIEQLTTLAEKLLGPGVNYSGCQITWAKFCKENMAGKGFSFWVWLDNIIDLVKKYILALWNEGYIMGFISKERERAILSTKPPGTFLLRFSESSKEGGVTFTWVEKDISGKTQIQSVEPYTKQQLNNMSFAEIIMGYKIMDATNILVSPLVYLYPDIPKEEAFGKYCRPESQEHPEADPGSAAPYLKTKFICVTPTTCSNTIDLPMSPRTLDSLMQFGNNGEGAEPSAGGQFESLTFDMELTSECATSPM

The compound `COC(=O)c1ccccc1OCCCCCn1c2ccc(OC)cc2c2c(C)ccc(C)c21` yielded an inhibition in assay [1] of 3%.

As to `COC(=O)c1cc(OCCCCCn2c3ccc(OC)cc3c3c(C)ccc(C)c32)cc(C(=O)OC)c1`, the inhibition in assay [2] was 50%. The inhibition entry (in assay [3]; with THP-1 [5]) was “inactive” in each case. In the assay with THP-1 [4], the result was inactive. The inhibition result in assay [6] is “Active”.

In turn, `COC(=O)c1ccccc1OCCCCCCn1c2ccccc2c2ccc(O)cc21` came in with an inhibition in assay [1] of 1%.

In assay [1], `COC(=O)c1ccccc1OCCCCCCn1c2ccccc2c2c(O)cccc21` returned an inhibition of 3%.

In the case of `COC(=O)c1cc(OCCCCCCCn2c3ccccc3c3ccc(O)cc32)cc(C(=O)OC)c1`, the inhibition in assay [1] came out at 5%.

The compound `COC(=O)c1cc(OCCCCCn2c3ccccc3c3c(O)cccc32)cc(C(=O)OC)c1` gave an inhibition in assay [1] of 20%.

In assay [2], `COC(=O)c1cc(OCCCCCCCn2c3ccc(OC)cc3c3c(C)ccc(C)c32)cc(C(=O)OC)c1` had an inhibition of 90%. The inhibition result (in assay [3]; with THP-1 [5]) was “inactive” throughout. Further, the outcome in the assay on THP-1 [4] was inactive. The inhibition entry in assay [6] was “Active”.

For the compound `COC(=O)c1cc(OCCCCCCCn2c3ccccc3c3c(O)cccc32)cc(C(=O)OC)c1`, in assay [1], the inhibition is 6%.

Take `COC(=O)c1cc(OCCCCCn2c3ccccc3c3ccc(O)cc32)cc(C(=O)OC)c1`: the inhibition in assay [1] worked out at 1%.

The compound `COC(=O)c1cc(OCCCCCCn2c3ccc(OC)cc3c3c(C)ccc(C)c32)cc(C(=O)OC)c1` showed an inhibition in assay [2] of 95%. Also, the inhibition result (in assay [3]; with THP-1 [5]) was “inactive” throughout. Moreover, in the assay on THP-1 [4], the result was inactive. In addition, the inhibition entry in assay [6] is “Active”.

Consider `COC(=O)c1ccccc1OCCCCCCCn1c2ccc(OC)cc2c2c(C)ccc(C)c21`, for which the inhibition in assay [1] was found to be 6%.

For the compound `COC(=O)c1ccccc1OCCCCCCn1c2ccc(OC)cc2c2c(C)ccc(C)c21`, the inhibition in assay [1] is 1%.

Compound `COC(=O)c1cc(OCCCCCCn2c3ccccc3c3c(O)cccc32)cc(C(=O)OC)c1` came in with an inhibition in assay [1] of 5%.

Consider `COC(=O)c1cc(OCCCCCCn2c3ccccc3c3ccc(O)cc32)cc(C(=O)OC)c1`, for which the inhibition in assay [1] amounted to 1%.
